Test [1] is filed under the species Rattus norvegicus. Put plainly: Compound was tested for antihypertensive activity in rat after 24 hr postdose. The format is functional. In outline: (§1)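 DOCA/saline hypertensive Sprague-Dawley rats (250-350 g), six per group, given 10 mg/kg doca s.c. daily with saline until systolic BP reached 170 mmHg (usually 3-4 weeks). Oral 25 mg/kg in 5 mL/kg 1% methylcellulose. Systolic BP by tail-cuff before and 1, 4, 24 h after; drop reported as mean ± SD.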

For test [2], the species on record is Rattus norvegicus. Put plainly: Diuretic activity in rats at time intervals of 0-5 hours. The format is functional, Urine. In outline:
(§2)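 Male Sabra rats (170-200 g), starved 18 h, given 50 mg/kg by stomach tube in saline (25 mL/kg load), eight per compound, saline and furosemide controls run alongside. Held two per metabolic cage at 22 °C without food or water. Urine volume measured at 5 and 24 h collections.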

The test system of test [3] is Rattus norvegicus. Put plainly: The heart rate was measured in spontaneously hypertensive rat after po administration at 24 hr. The format is functional. The essentials:
(§3)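 Male-unspecified SHR (250-350 g; baseline BP at least 170 mmHg by indirect tail-cuff plethysmography), nonanesthetized, five per group. Single oral dose of 75 mg/kg. Indirect BP and heart rate recorded before dosing and 4, 8 and 24 h after. Group means reported, BP ± SEM.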

Test [4] deals with Rattus norvegicus. The test can be described thus: Blood pressure was measured in spontaneously hypertensive rat after po administration at 8 hr. The test is classed as functional. In outline: as §3
Test [5] is filed under the species Rattus norvegicus. Put plainly: Diuretic activity in rats at time intervals of 0-24 hours. The test is classed as functional, Urine. In outline:
as §2

Test [6] relates to Rattus norvegicus. Put plainly: The heart rate was measured in spontaneously hypertensive rat after po administration at 8 hr. The test is classed as functional. The essentials: as §3
Test [7] relates to Rattus norvegicus. Put plainly: The heart rate was measured in spontaneous hypertensive rat after po administration at 4 hr. The test is classed as functional. In outline: as §3
The species entered for test [8] is Rattus norvegicus. Put plainly: Saluretic activity in rats after 5-24 hours, as ratio of Na+/K+ ion concentration in urine. The test is classed as functional. The essentials: (§4)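 Male Sabra rats (170-200 g), fasted 18 h, dosed orally 50 mg/kg in saline at 25 mL/kg, eight per compound, two per metabolic cage, no food or water. Urine collected 5 and 24 h after dosing and centrifuged. Chloride titrated with Hg(NO3)2/diphenylcarbazone after HNO3 acidification; Na+ and K+ by atomic absorption.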

The species entered for test [9] is Rattus norvegicus. The test can be described thus: Saluretic activity in rats after 0-5 hours, as sodium ion concentration in urine. The format is functional. The essentials: as §4
For test [10], the species on record is Rattus norvegicus. Put plainly: Saluretic activity in rats after 5-24 hours, as chloride ion concentration in urine. The test is classed as functional. The essentials:
as §4

The species entered for test [11] is Rattus norvegicus. Put plainly: Saluretic activity in rats after 5-24 hours, as sodium ion concentration in urine. The format is functional. The essentials:
as §4

The species entered for test [12] is Rattus norvegicus. The test can be described thus: Saluretic activity in rats after 0-24 hours, as ratio of Na+/K+ ion concentration in urine. The test is classed as functional. In outline:
as §4

For test [13], the species on record is Rattus norvegicus. Put plainly: Saluretic activity in rats after 5-24 hours, as potassium ion concentration in urine. The format is functional. In outline: as §4
Test [14] is filed under the species Rattus norvegicus. Put plainly: Saluretic activity in rats after 0-5 hours, as chloride ion concentration in urine. The test is classed as functional. The essentials: as §4
For test [15], the species on record is Rattus norvegicus. The test can be described thus: Saluretic activity in rats after 0-5 hours, as potassium ion concentration in urine. The test is classed as functional. The essentials:
as §4

For test [16], the species on record is Rattus norvegicus. Put plainly: Diuretic activity in rats at time intervals of 5-24 hours. The test is classed as functional, Urine. In outline: as §2
Test [17] is filed under the species Rattus norvegicus. The test can be described thus: Saluretic activity in rats after 0-24 hours, as potassium ion concentration in urine. The format is functional. The essentials: as §4
Test [18] is filed under the species Rattus norvegicus. The test can be described thus: Saluretic activity in rats after 0-24 hours, as sodium ion concentration in urine. The format is functional. In outline: as §4
The species named for test [19] is Rattus norvegicus. Put plainly: Saluretic activity in rats after 0-24 hours, as chloride ion concentration in urine. The test is classed as functional. The essentials:
as §4

In test [20] the test system is Rattus norvegicus. The test can be described thus: Blood pressure was measured in spontaneously hypertensive rat after po administration at 24 hr. The test is classed as functional. The essentials: as §3
The species entered for test [21] is Rattus norvegicus. Put plainly: Compound was tested for antihypertensive activity in rat after 1 hr postdose. The format is functional. The essentials:
as §1

For test [22], the species on record is Rattus norvegicus. Put plainly: Compound was tested for antihypertensive activity in rat after 4 hr postdose. The format is functional. The essentials:
as §1

Test [23] is filed under the species Rattus norvegicus. Put plainly: Saluretic activity in rats after 0-5 hours, as ratio of Na+/K+ ion concentration in urine. The format is functional. The essentials:
as §4

The subject of test [24] is Rattus norvegicus. Put plainly: Blood pressure was measured in spontaneously hypertensive rat after po administration at 4 hr. The test is classed as functional. The essentials:
as §3

Data on 3 compounds can be found in ChEMBL document CHEMBL1123499, “Synthesis, saludiuretic, and antihypertensive activity of 6,7-disubstituted 1(2H)- and 3,4-dihydro-1(2H)-phthalazinones” (1986).

`NS(=O)(=O)c1cc2c(=O)n(Cc3ccccc3)ncc2cc1Cl`: the “Decrease in blood pressure” value in test [1] turned out to be 47 mmHg; in [21], 23 mmHg; in test [22] it was 36 mmHg. In addition, the Diuretic activity in [2] is 5.9 mL; in [5], 10.8 mL; in test [16], 4.9 mL. For the same compound, the Heart rate amounted to 402 beats min-1 in [3], 411.6 beats min-1 in test [6] and 399.6 beats min-1 in [7]. In addition, the BP in test [4] was found to be 149 mmHg; in test [20], 170.2 mmHg; in test [24], 163.2 mmHg. Moreover, the values for the Delta blood pressure in test [4], in test [20] and in test [24] were 40.2 mmHg, 14.6 mmHg and 23.4 mmHg, respectively. In addition, the results for the Ratio in [8], in test [12] and in test [23] were 1.78, 2.32 and 3.29, respectively. In addition, the Saluretic activity in [9] came to 6.4 m equiv kg-1; in test [10] it was 5.72 m equiv kg-1; in [11], 5.92 m equiv kg-1; in [13], 3.36 m equiv kg-1; in test [14], 7.97 m equiv kg-1; in [15], 1.94 m equiv kg-1. Also, the results for the Saluretic activity in test [17], in [18] and in test [19] were 5.3 m equiv kg-1, 12.32 m equiv kg-1 and 13.69 m equiv kg-1, respectively.

With `NS(=O)(=O)c1cc2cnn(Cc3ccccc3)c(=O)c2cc1Cl`, the “Decrease in blood pressure” value is recorded as 4.7 mmHg in [1], 35.3 mmHg in test [21] and 54.3 mmHg in test [22]. For the same compound, the Diuretic activity in [2] was 2.6 mL; in test [5], 6.2 mL; in [16], 3.6 mL. Moreover, the Ratio in test [8] came to 1.62; in test [12], 1.53; in [23] it was 1.36. For the same compound, the Saluretic activity in test [9] came to 2.5 m equiv kg-1; in test [10] it was 6 m equiv kg-1; in test [11], 6.29 m equiv kg-1; in test [13], 3.9 m equiv kg-1; in test [14] it was 2.9 m equiv kg-1; in test [15] it was 1.84 m equiv kg-1. In addition, the Saluretic activity was 5.74 m equiv kg-1 in [17], 8.79 m equiv kg-1 in test [18] and 8.9 m equiv kg-1 in test [19].

Regarding `NS(=O)(=O)c1cc(C(=O)O)c(NCc2ccco2)cc1Cl` [FUROSEMIDE], the “Decrease in blood pressure” value in [1] is 5.3 mmHg; in test [21], 35.8 mmHg; in test [22], 59.2 mmHg. Moreover, the Diuretic activity in test [2] came to 19.2 mL; in test [5], 22 mL; in test [16], 3 mL. The Ratio in test [8] is 0.68; in test [12] it was 1.85; in [23], 3.03. Also, the Saluretic activity in test [9] is on record as 13.2 m equiv kg-1; in test [10] it was 1.65 m equiv kg-1; in test [11], 3.02 m equiv kg-1; in test [13], 4.42 m equiv kg-1; in test [14], 16.2 m equiv kg-1; in test [15] it was 4.36 m equiv kg-1. The Saluretic activity is listed as 8.78 m equiv kg-1 in [17], 16.22 m equiv kg-1 in [18] and 17.85 m equiv kg-1 in [19].
